Values after ≈ are worked out from the molar mass of the structure shown.
Legend:
[1] = test system: Salmonella typhimurium; test: Genotoxicity in Salmonella typhimurium TA98 at =<5000 ug/plate in absence of metabolic activators by Ames test; assay type: toxicity, organism-based; conditions: salmonella enterica subsp. enterica serovar typhimurium
Summary of the method: (§1)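 Bacterial reverse mutation (Ames) test, Salmonella typhimurium TA98 and TA100, up to 5000 µg/plate, with and without metabolic activation.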

[2] = test system: Salmonella typhimurium; test: Genotoxicity in Salmonella typhimurium TA100 at =<5000 ug/plate in presence of metabolic activators by Ames test; assay type: toxicity, organism-based; conditions: salmonella enterica subsp. enterica serovar typhimurium; summary of the method: as §1
[3] = AUC in cynomolgus monkey at 5 mg/kg, po; assay type: ADME, organism-based, Macaca fascicularis; conditions: in vivo
Summary of the method: (§2)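 Single IV (about 1 mg/kg) and oral (about 5 mg/kg) doses in rat, cynomolgus monkey and dog; CL, t1/2, Vss, Cmax, tmax, AUC and oral bioavailability F derived from plasma concentration-time data.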

[4] = Ssolubility of the compound at pH 2.3; assay type: physicochemical; conditions: buffer
[5] = species on record: Canis familiaris; test: Toxicity in dog assessed as occurence of convulsions; assay type: organism-based, Canis lupus familiaris; conditions: in vivo
[6] = Drug metabolism in dog liver microsomes assessed as CYP-mediated metabolism by measuring compound half life; assay type: ADME, Canis lupus familiaris
Summary of the method: (§3)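 Microsomal stability with NADPH (CYP-dependent) in rat, cynomolgus, dog and human microsomes; half-life in min.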

[7] = Clearance in Sprague-Dawley rat at 1 mg/kg, iv after 4 hrs; assay type: ADME, organism-based; conditions: in vivo
Summary of the method: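 Male Sprague-Dawley rats given 1 mpk IV in PEG400/ethanol (90:10); blood sampled at 5 and 30 min and 1, 2 and 4 h post-dose; clearance from plasma profile.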

[8] = Oral bioavailability in Sprague-Dawley rat at 4.4 mg/kg; assay type: ADME, organism-based; conditions: in vivo; summary of the method: as §2
[9] = test system: CHO; test: Genotoxicity in CHO cells at up to 0.36 mM after 22.5 hrs in absence of metabolic activators by micronucleus assay; assay type: toxicity, cell-based, Cricetulus griseus; conditions: chinese hamster
Summary of the method: (§4)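 Cytokinesis-blocked micronucleus test in cultured CHO cells: up to 1.4 mM (500 µg/mL) for 3 h with metabolic activation, or up to 0.36 mM for 22.5 h without activation.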

[10] = Ssolubility of the compound at pH 7.3; assay type: physicochemical; conditions: buffer
[11] = Ssolubility of the compound at pH 6.1; assay type: physicochemical; conditions: buffer
[12] = Clearance in Sprague-Dawley rat at 0.87 mg/kg, iv; assay type: ADME, organism-based; conditions: in vivo; summary of the method: as §2
[13] = Drug metabolism in human microsomes assessed as CYP-mediated metabolism by measuring compound half life; assay type: ADME; summary of the method: as §3
[14] = Protein binding in dog plasma; assay type: ADME, cell-free, Canis lupus familiaris; conditions: read-out: PPB (converted)
[15] = test system: Salmonella typhimurium; test: Genotoxicity in Salmonella typhimurium TA100 at =<5000 ug/plate in absence of metabolic activators by Ames test; assay type: toxicity, organism-based; conditions: salmonella enterica subsp. enterica serovar typhimurium; summary of the method: as §1
[16] = species on record: Homo sapiens; test: Inhibition of human p-gp assessed as decrease in [3H]-digoxin transport at 10 uM
[17] = Oral bioavailability in Beagle dog at 5.2 mg/kg; assay type: ADME, organism-based, Canis lupus familiaris; conditions: in vivo; summary of the method: as §2
[18] = Clearance in Beagle dog at 1 mg/kg, iv; assay type: ADME, organism-based, Canis lupus familiaris; conditions: in vivo; summary of the method: as §2
[19] = Dissociation constant, pKa of the compound; assay type: physicochemical
[20] = test system: CHO; test: Genotoxicity in CHO cells at 1.4 mM after 3 hrs in presence of metabolic activators by micronucleus assay; assay type: toxicity, cell-based, Cricetulus griseus; conditions: chinese hamster, 1400 µM; summary of the method: as §4
[21] = target: Human immunodeficiency virus type 1 integrase (Human immunodeficiency virus 1, UniProt Q7ZJM1); test: Inhibition of HIV1 integrase strand transfer activity
[22] = Lipophilicity, log D of the compound at pH 6.5; assay type: physicochemical; conditions: buffer
Summary of the method: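 LogD determined experimentally at pH 6.5.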

[23] = test system: Homo sapiens; test: Toxicity in normal healthy human at 200 to 1200 mg, po, administered as single dose; assay type: organism-based; conditions: in vivo
Summary of the method: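 Human subjects received single oral doses of 200, 600, 800 or 1200 mg and were monitored for clinically significant adverse events.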

[24] = Half-life in Beagle dog at 1 mg/kg, iv; assay type: ADME, organism-based, Canis lupus familiaris; conditions: in vivo; summary of the method: as §2
[25] = test system: Salmonella typhimurium; test: Genotoxicity in Salmonella typhimurium TA98 at =<5000 ug/plate in presence of metabolic activators by Ames test; assay type: toxicity, organism-based; conditions: salmonella enterica subsp. enterica serovar typhimurium; summary of the method: as §1
[26] = Drug metabolism in rat liver microsomes assessed as CYP-mediated metabolism by measuring compound half life; assay type: ADME; summary of the method: as §3
[27] = target: Cytochrome P450 2C19 (Homo sapiens, UniProt P33261); test: Inhibition of human CYP2C19; assay type: ADME
[28] = target: Cytochrome P450 3A4 (Homo sapiens, UniProt P08684); test: Inhibition of human CYP3A4; assay type: ADME
[29] = Permeability across basolateral to apical side in human Caco2 cells at 3 uM; assay type: ADME, cell-based; conditions: Caco-2, read-out: permeability
Summary of the method: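 Caco-2 monolayer permeability at 3 µM, apical-to-basolateral and basolateral-to-apical, reported in nm/sec.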

[30] = Tmax in Beagle dog at 5.2 mg/kg, po; assay type: ADME, organism-based, Canis lupus familiaris; conditions: in vivo

Sequence of Cytochrome P450 2C19 (P33261 whole entry): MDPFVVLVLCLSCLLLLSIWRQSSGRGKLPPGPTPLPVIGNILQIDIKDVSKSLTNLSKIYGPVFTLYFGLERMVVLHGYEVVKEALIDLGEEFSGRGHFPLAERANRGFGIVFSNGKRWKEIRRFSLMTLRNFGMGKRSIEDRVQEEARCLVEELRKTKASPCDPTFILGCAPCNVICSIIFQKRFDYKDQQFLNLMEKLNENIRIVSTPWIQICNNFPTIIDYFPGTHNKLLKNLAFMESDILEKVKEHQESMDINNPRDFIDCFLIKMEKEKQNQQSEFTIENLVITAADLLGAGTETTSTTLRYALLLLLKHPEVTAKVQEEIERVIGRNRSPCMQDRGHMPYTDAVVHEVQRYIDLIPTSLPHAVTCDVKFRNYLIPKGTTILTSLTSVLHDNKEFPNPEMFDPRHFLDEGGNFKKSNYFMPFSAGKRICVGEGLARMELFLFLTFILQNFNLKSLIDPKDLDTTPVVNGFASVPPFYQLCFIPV
Sequence of Human immunodeficiency virus type 1 integrase (Q7ZJM1 whole entry): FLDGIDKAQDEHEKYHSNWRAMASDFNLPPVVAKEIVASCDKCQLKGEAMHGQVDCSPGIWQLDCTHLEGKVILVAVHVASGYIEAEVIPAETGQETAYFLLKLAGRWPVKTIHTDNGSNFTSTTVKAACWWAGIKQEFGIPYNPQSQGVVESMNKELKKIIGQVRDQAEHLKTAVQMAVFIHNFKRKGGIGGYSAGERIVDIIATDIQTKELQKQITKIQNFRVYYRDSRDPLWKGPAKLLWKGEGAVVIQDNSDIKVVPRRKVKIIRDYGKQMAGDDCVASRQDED
Sequence of Cytochrome P450 3A4 (P08684 whole entry): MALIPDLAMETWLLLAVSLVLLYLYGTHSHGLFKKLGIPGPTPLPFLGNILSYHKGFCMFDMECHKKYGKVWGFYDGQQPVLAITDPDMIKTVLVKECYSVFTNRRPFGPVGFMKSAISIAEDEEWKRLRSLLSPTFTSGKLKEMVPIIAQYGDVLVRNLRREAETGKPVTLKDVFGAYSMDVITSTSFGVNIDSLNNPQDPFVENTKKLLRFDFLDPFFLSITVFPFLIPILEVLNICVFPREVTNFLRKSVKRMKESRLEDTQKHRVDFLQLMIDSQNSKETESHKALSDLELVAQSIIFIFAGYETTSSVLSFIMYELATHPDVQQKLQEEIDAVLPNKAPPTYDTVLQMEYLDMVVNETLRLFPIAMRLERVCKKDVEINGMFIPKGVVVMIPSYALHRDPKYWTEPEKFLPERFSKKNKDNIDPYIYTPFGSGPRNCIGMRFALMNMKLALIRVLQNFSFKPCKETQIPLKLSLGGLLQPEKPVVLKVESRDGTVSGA

CC1(C)OCCn2c1nc(C(=O)NCc1ccc(F)cc1)c(O)c2=O
Activity [1]: Non-Toxic | Activity [2]: Non-Toxic | AUC [3]: 19.2 µM·h | solubility [4]: 9 µg/mL (≈ 25.9 µM) | Activity [5]: Toxic | half-life [6]: 1.78 h | clearance [7]: 9.6 mL/min/kg | bioavailability [8]: 86% | Activity [9]: Non-Toxic | solubility [10]: 63 µg/mL (≈ 181 µM) | solubility [11]: 21 µg/mL (≈ 60.5 µM) | clearance [12]: 9.7 mL/min/kg | half-life [13]: 1.83 h | fraction unbound [14]: 0.015 | Activity [15]: Non-Toxic | inhibition [16]: 5% | bioavailability [17]: 129% | clearance [18]: 2 mL/min/kg | pKa [19]: 6.6 | Activity [20]: Non-Toxic | IC50 [21]: 0.003 µM | logD [22]: 2.02 | Activity [23]: Non-Toxic | half-life [24]: 6 h | Activity [25]: Non-Toxic | half-life [26]: > 2 h | IC50 [27]: > 40 µM | IC50 [28]: > 40 µM | Papp B→A at 3 µM [29]: 24 ×10⁻⁶ cm/s | Tmax [30]: 0.25 h

Source: ChEMBL document CHEMBL4118197, “The discovery and preclinical evaluation of BMS-707035, a potent HIV-1 integrase strand transfer inhibitor” (Bioorg Med Chem Lett, 2018)
